Laboratory results taken from ChEMBL document CHEMBL1641497, “A potent and selective indole N-type calcium channel (Ca(v)2.2) blocker for the treatment of pain” (Bioorg Med Chem Lett, 2011).
Activity calls are given as the source filed them. No cut-off for these calls is given here.

Columns and labels:
Rattus norvegicus [1] = assay: Antinociceptive activity in rat assessed as reversal of complete Freund's adjuvant-induced pain at 30 mg/kg, po after 3 hrs; format: functional
How it was run: (§1)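 Rat CFA-induced inflammatory pain model, oral dosing. Mechanical allodynia assessed by paw pressure and expressed as % reversal. Plasma and brain drug levels measured at 3 h post-dose.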

Rattus norvegicus [2] = assay: Antinociceptive activity in rat assessed as reversal of complete Freund's adjuvant-induced pain at 30 mg/kg, po after 1 hr; format: functional; how it was run: as §1
[3] = Drug level in rat brain at 30 mg/kg, po after 3 hrs; format: ADME, organism-based; design: dose 30 mg/kg, route oral; conditions: read-out: Activity; how it was run: as §1
[4] = Metabolic stability in human liver microsomes assessed as compound remaining after 60 mins; format: ADME, Microsome; conditions: read-out: Stability
How it was run: (§2)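 Compounds incubated with human or rat liver microsomes for 60 min. Read-out is the percent of parent compound remaining.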

Rattus norvegicus [5] = assay: Antinociceptive activity in rat assessed as reversal of complete Freund's adjuvant-induced pain at 3 mg/kg, po after 3 hrs; format: functional; how it was run: as §1
[6] = target: T1, Nuclear receptor subfamily 1 group I member 2 (Homo sapiens, UniProt O75469); assay: Activity at PXR by induction assay
T1 sequence (O75469 whole entry): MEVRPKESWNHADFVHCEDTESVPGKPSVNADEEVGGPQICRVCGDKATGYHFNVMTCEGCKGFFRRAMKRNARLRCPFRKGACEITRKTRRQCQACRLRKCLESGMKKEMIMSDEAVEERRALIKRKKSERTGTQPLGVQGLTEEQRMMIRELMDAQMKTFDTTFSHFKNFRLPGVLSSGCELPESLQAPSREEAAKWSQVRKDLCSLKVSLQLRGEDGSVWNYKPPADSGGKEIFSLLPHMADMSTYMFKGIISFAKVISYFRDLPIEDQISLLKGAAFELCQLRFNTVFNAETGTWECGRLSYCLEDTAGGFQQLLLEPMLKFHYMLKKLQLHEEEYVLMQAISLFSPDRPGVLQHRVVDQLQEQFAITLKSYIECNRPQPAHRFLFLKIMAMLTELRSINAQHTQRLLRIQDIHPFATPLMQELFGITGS

Rattus norvegicus [7] = assay: Antinociceptive activity in rat assessed as reversal of complete Freund's adjuvant-induced pain at 3 mg/kg, po after 1 hr; format: functional; how it was run: as §1
Canis familiaris [8] = assay: Dose normalized AUC in dog at 1 mg/kg, iv and 3 mg/kg, po; format: ADME, organism-based, Canis lupus familiaris; conditions: in vivo
How it was run: (§3)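 Dog PK with 1.0 mg/kg IV and 3.0 mg/kg PO doses, based on plasma analysis. Parameters: dose-normalized AUC (μM h kg/mg), plasma clearance (mL/min/kg), T1/2 (h) and oral bioavailability (%).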

Rattus norvegicus [9] = assay: Dose normalized AUC in rat at 1 mg/kg, iv and 3 mg/kg, po; format: ADME, organism-based; conditions: in vivo
How it was run: (§4)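 Rat PK with 1.0 mg/kg IV and 3.0 mg/kg PO doses, based on plasma analysis. Parameters: Cmax, dose-normalized AUC (μM h kg/mg), plasma clearance (mL/min/kg), Vdss (L/kg), T1/2 (h) and oral bioavailability (%).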

Rattus norvegicus [10] = assay: Antinociceptive activity in rat assessed as reversal of complete Freund's adjuvant-induced pain at 10 mg/kg, po after 1 hr; format: functional; how it was run: as §1
Cytochrome P450 2D6 = Cytochrome P450 2D6 (Homo sapiens, UniProt P10635); assay: Inhibition of CYP2D6; format: ADME
[11] = Half life in dog at 1 mg/kg, iv and 3 mg/kg, po; format: ADME, organism-based, Canis lupus familiaris; conditions: in vivo; how it was run: as §3
[12] = Cmax in rat at 1 mg/kg, iv and 3 mg/kg, po; format: ADME, organism-based; conditions: in vivo; how it was run: as §4
Rattus norvegicus [13] = species: Rattus norvegicus; assay: Neurotoxicity in rat assessed as impairment of motor coordination at 6 uM brain concentration by rotarod test; format: toxicity, organism-based; conditions: in vivo
How it was run: (§5)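 Rat Rotarod motor coordination test after IV doses of 3 and 10 mg/kg. Plasma and brain drug concentrations determined alongside coordination impairment.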

[14] = Plasma clearance in rat at 1 mg/kg, iv and 3 mg/kg, po; format: ADME, organism-based; how it was run: as §4
[15] = Drug level in spinal nerve ligation model rat brain at 30 mg/kg, po after 1 hrs; format: ADME, organism-based; design: dose 30 mg/kg, route oral; conditions: read-out: Activity
How it was run: (§6)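 Rat spinal nerve ligation neuropathic pain model, oral dosing. Read-out is % reversal of mechanical allodynia. Plasma and brain drug levels measured at 1 h. An efficacious (EC50) plasma exposure was derived.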

Rattus norvegicus [16] = assay: Antinociceptive activity in rat assessed as reversal of complete Freund's adjuvant-induced pain at 3 mg/kg, po after 8 hrs; format: functional; how it was run: as §1
[17] = Plasma concentration in rat spinal nerve ligation model at 30 mg/kg, po after 1 hrs; format: ADME, organism-based; design: dose 30 mg/kg, route oral; conditions: read-out: Activity; how it was run: as §6
Rattus norvegicus [18] = species: Rattus norvegicus; assay: Neurotoxicity in rat assessed as impairment of motor coordination at 1.4 uM brain concentration by rotarod test; format: toxicity, organism-based; conditions: in vivo; how it was run: as §5
Cytochrome P450 3A4 = Cytochrome P450 3A4 (Homo sapiens, UniProt P08684); assay: Inhibition of CYP3A4; format: ADME
Rattus norvegicus [19] = assay: Antiallodynic activity in rat spinal nerve ligation model of neuropathic pain assessed as reversal of mechanical allodynia at 10 mg/kg, po after 3 hrs; format: functional; how it was run: as §6
Rattus norvegicus [20] = species: Rattus norvegicus; assay: Neurotoxicity in rat assessed as impairment of motor coordination at 1.9 uM plasma concentration by rotarod test; format: toxicity, organism-based; conditions: in vivo; how it was run: as §5
Brain = assay: Drug level in rat brain at 3 mg/kg, iv; format: ADME, organism-based; design: dose 3 mg/kg, route intravenous; conditions: in vivo, read-out: Drug uptake; how it was run: as §5
Rattus norvegicus [21] = species: Rattus norvegicus; assay: Neurotoxicity in rat assessed as impairment of motor coordination at 8 uM plasma concentration by rotarod test; format: toxicity, organism-based; conditions: in vivo; how it was run: as §5
Rattus norvegicus [22] = assay: Antinociceptive activity in rat assessed as reversal of complete Freund's adjuvant-induced pain at 10 mg/kg, po after 8 hrs; format: functional; how it was run: as §1
Canis familiaris [23] = species: Canis familiaris; assay: Cardiotoxicity in dog assessed as reduction in mean arterial pressure at >2 uM plasma concentration; format: toxicity, organism-based, Canis lupus familiaris
How it was run: (§7)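 Barbiturate-anesthetized, ventilated dogs given rising IV doses of 1, 3 and 10 mg/kg. Mean arterial pressure and heart rate recorded against plasma drug concentration.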

[24] = target: Cav1.2 (voltage-dependent L-type calcium channel subunit alpha-1C) (Homo sapiens, UniProt Q13936); assay: Blockade of Cav1.2 channel at 10 uM by fluorescent calcium-influx assay
How it was run: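 Cav1.2 (L-type) channel block measured with a fluorescent calcium-influx FLIPR assay. Results are reported as % inhibition at 10 μM test concentration.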

Cytochrome P450 2C9 = Cytochrome P450 2C9 (Homo sapiens, UniProt P11712); assay: Inhibition of CYP2C9; format: ADME
Plasma = assay: Plasma concentration in rat at 3 mg/kg, iv; format: ADME, organism-based; design: dose 3 mg/kg, route intravenous; conditions: in vivo, read-out: Drug uptake; how it was run: as §5
[25] = Plasma clearance in dog at 1 mg/kg, iv and 3 mg/kg, po; format: ADME, organism-based, Canis lupus familiaris; how it was run: as §3
[26] = Volume of distribution at steady state in rat at 1 mg/kg, iv and 3 mg/kg, po; format: ADME, organism-based; conditions: in vivo, read-out: Vdss; how it was run: as §4
Rattus norvegicus [27] = assay: Antinociceptive activity in rat assessed as reversal of complete Freund's adjuvant-induced pain at 30 mg/kg, po after 8 hrs; format: functional; how it was run: as §1
[28] = Metabolic stability in rat liver microsomes assessed as compound remaining after 60 mins; format: ADME, Microsome; conditions: read-out: Stability; how it was run: as §2
Rattus norvegicus [29] = assay: Antiallodynic activity in rat spinal nerve ligation model of neuropathic pain assessed as reversal of mechanical allodynia at 30 mg/kg, po after 1 hr; format: functional; how it was run: as §6
Rattus norvegicus [30] = assay: Antiallodynic activity in rat spinal nerve ligation model of neuropathic pain assessed as reversal of mechanical allodynia at 30 mg/kg, po after 8 hrs; format: functional; how it was run: as §6
Rattus norvegicus [31] = species: Rattus norvegicus; assay: Antiallodynic activity in rat spinal nerve ligation model of neuropathic pain assessed as reversal of mechanical allodynia at 0.44 uM plasma concentration; format: functional, organism-based; how it was run: as §6
[32] = Half life in rat at 1 mg/kg, iv and 3 mg/kg, po; format: ADME, organism-based; conditions: in vivo; how it was run: as §4
[33] = Oral bioavailability in rat at 3 mg/kg; format: ADME, organism-based; conditions: in vivo; how it was run: as §4
[34] = Oral bioavailability in dog at 3 mg/kg; format: ADME, organism-based, Canis lupus familiaris; conditions: in vivo
Rattus norvegicus [35] = assay: Antiallodynic activity in rat spinal nerve ligation model of neuropathic pain assessed as reversal of mechanical allodynia at 30 mg/kg, po after 3 hrs; format: functional; how it was run: as §6
Rattus norvegicus [36] = assay: Antiallodynic activity in rat spinal nerve ligation model of neuropathic pain assessed as reversal of mechanical allodynia at 10 mg/kg, po after 1 hr; format: functional; how it was run: as §6
[37] = Plasma concentration in rat at 30 mg/kg, po after 3 hrs; format: ADME, organism-based; design: dose 30 mg/kg, route oral; conditions: read-out: Activity; how it was run: as §1
Canis familiaris [38] = species: Canis familiaris; assay: Cardiotoxicity in dog assessed as reduction in heart rate at maximal plasma exposure; format: toxicity, organism-based, Canis lupus familiaris; design: scale not given: the % may be the effect or the level left; how it was run: as §7
Rattus norvegicus [39] = assay: Antiallodynic activity in rat spinal nerve ligation model of neuropathic pain assessed as reversal of mechanical allodynia at 10 mg/kg, po after 8 hrs; format: functional; how it was run: as §6
Rattus norvegicus [40] = assay: Antinociceptive activity in rat assessed as reversal of complete Freund's adjuvant-induced pain at 10 mg/kg, po after 3 hrs; format: functional; how it was run: as §1

Sequence of Cytochrome P450 2D6 (P10635 whole entry): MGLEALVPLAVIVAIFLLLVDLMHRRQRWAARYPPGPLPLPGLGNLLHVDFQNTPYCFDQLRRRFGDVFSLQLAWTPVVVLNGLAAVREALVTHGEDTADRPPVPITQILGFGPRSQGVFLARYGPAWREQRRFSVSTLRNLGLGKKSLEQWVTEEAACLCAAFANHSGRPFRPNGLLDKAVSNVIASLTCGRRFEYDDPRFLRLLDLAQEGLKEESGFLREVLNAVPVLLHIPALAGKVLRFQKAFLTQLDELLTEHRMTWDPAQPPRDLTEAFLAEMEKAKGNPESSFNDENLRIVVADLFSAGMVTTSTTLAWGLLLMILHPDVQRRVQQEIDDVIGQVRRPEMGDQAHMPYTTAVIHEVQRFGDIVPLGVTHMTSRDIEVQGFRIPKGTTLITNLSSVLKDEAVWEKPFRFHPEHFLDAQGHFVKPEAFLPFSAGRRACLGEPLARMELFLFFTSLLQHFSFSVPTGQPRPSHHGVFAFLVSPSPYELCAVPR
Sequence of Cytochrome P450 2C9 (P11712 whole entry): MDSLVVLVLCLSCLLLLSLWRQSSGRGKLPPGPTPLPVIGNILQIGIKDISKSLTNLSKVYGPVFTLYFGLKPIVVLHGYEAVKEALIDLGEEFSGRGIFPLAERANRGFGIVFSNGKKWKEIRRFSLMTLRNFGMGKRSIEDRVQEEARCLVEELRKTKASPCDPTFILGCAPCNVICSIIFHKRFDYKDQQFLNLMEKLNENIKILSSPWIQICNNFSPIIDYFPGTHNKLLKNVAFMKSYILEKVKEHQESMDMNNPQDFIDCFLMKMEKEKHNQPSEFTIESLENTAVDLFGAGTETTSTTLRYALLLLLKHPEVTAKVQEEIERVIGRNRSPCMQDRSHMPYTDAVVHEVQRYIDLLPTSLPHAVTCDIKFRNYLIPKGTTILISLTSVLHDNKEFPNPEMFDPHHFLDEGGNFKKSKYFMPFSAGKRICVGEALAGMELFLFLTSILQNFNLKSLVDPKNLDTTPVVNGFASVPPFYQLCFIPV
Sequence of Cav1.2 (voltage-dependent L-type calcium channel subunit alpha-1C) (Q13936 whole entry): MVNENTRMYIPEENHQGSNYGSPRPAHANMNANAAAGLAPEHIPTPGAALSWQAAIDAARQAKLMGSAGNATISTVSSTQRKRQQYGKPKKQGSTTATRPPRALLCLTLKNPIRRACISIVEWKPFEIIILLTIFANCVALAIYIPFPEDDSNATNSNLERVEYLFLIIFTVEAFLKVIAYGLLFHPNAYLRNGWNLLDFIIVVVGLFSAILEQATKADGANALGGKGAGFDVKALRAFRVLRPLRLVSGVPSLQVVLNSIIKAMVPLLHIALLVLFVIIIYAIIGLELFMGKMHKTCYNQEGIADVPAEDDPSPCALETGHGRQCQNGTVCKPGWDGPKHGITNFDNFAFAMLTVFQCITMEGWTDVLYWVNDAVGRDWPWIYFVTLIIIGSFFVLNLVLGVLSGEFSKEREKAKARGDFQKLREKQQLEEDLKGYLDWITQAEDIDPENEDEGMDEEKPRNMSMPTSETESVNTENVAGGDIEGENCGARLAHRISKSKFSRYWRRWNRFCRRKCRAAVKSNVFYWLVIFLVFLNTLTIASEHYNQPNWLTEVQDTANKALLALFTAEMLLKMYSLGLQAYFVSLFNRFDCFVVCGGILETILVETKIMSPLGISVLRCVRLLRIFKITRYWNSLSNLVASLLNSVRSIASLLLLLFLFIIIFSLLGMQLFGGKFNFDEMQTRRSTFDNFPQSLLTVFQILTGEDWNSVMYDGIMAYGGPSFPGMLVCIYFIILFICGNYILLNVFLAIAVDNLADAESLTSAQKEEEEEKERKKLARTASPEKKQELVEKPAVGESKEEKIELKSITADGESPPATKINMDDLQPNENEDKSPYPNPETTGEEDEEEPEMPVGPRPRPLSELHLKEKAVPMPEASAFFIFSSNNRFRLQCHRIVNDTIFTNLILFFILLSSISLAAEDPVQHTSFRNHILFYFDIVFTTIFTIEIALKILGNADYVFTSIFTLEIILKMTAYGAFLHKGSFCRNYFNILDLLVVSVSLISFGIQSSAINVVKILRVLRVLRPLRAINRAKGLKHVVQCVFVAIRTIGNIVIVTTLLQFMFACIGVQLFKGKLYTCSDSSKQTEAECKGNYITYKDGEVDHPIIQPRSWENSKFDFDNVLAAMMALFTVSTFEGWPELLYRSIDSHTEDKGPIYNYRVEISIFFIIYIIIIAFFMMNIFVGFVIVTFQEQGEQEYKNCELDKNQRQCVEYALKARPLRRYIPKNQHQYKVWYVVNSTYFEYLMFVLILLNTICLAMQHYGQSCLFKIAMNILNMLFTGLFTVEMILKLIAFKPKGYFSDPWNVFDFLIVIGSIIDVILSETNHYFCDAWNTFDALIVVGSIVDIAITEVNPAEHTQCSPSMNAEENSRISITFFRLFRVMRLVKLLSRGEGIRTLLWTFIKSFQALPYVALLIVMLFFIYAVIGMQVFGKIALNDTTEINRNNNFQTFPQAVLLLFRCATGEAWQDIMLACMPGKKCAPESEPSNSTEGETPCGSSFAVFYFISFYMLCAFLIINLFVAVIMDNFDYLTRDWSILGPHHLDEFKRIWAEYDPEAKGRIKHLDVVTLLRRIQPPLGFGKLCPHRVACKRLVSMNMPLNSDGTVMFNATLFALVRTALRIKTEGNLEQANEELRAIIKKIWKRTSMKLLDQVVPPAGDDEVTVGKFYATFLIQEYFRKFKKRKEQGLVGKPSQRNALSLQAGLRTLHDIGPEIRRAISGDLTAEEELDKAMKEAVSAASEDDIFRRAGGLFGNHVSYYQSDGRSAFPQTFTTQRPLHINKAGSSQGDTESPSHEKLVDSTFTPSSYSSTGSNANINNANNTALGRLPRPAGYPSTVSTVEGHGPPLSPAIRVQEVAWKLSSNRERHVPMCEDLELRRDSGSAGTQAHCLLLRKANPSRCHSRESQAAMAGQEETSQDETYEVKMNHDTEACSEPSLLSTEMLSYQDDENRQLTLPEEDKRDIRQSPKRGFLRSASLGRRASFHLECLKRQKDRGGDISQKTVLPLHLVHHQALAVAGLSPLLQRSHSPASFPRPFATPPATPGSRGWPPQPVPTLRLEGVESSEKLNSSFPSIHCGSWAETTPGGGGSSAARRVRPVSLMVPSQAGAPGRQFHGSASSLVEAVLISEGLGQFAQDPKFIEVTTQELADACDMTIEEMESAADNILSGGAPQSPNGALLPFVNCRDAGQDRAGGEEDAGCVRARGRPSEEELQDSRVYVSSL
Sequence of Cytochrome P450 3A4 (P08684 whole entry): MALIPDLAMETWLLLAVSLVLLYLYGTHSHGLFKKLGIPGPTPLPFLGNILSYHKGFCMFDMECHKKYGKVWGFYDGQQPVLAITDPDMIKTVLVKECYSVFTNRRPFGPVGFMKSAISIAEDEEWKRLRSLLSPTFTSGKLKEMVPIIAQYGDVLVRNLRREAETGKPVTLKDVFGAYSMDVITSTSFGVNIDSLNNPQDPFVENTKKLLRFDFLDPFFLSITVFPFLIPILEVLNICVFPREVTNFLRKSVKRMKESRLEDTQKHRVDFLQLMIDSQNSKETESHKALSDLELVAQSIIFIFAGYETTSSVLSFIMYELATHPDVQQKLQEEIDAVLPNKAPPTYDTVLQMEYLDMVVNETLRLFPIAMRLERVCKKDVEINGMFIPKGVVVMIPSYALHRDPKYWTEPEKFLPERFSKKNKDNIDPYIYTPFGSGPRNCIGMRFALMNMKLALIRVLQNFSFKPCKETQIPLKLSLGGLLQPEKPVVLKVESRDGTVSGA

Work on `CC(C)(C)NC(=O)Cn1c(-c2ccc(OC(F)(F)F)cc2)cc2cc(C(C)(C)C(=O)NC(C)(C)C)ccc21` yielded an Activity (Rattus norvegicus [1]) of 68%, an Activity (Rattus norvegicus [2]) of 66% and a concentration at 3 h [3] of 170 nM. The remaining at 1 h [4] was 20%, the Activity (Rattus norvegicus [5]) was 37% and the EC50 [6] was over 30 µM. For the same molecule, the Activity (Rattus norvegicus [7]) was 36%, the AUC (Canis familiaris [8]) was 1.02 µM·kg·h/mg and the AUC (Rattus norvegicus [9]) was 0.34 µM·kg·h/mg. The Activity (Rattus norvegicus [10]) was 57%, the IC50 (Cytochrome P450 2D6) was over 10 µM and the half-life [11] was 4.6 h. For the same molecule, the Cmax [12] was 290 nM, the Activity (Rattus norvegicus [13]) was “Toxic” and the clearance [14] was 64 mL/min/kg. It also gave a concentration at 1 h [15] of 260 nM, an Activity (Rattus norvegicus [16]) of 17% and a concentration at 1 h [17] of 410 nM. The Activity (Rattus norvegicus [18]) was “Non-toxic”, the IC50 (Cytochrome P450 3A4) was over 10 µM and the Activity (Rattus norvegicus [19]) was 47%. The Activity (Rattus norvegicus [20]) was “Non-toxic”, the concentration (Brain) was 1400 nM and the Activity (Rattus norvegicus [21]) was “Toxic”. The Activity (Rattus norvegicus [22]) was 22%, the Activity (Canis familiaris [23]) was “Toxic” and the inhibition at 10 µM [24] was 85%. For the same molecule, the IC50 (Cytochrome P450 2C9) was over 10 µM, the concentration (Plasma) was 1900 nM and the clearance [25] was 5.6 mL/min/kg. It also gave a Vd [26] of 5.1 L/kg, an Activity (Rattus norvegicus [27]) of 32% and a remaining at 1 h [28] of 20%. The Activity (Rattus norvegicus [29]) was 68%, the Activity (Rattus norvegicus [30]) was 27% and the Activity (Rattus norvegicus [31]) was “Active”. It also gave a half-life [32] of 1.4 h, a bioavailability [33] of 68% and a bioavailability [34] of 18%. For the same molecule, the Activity (Rattus norvegicus [35]) was 50%, the Activity (Rattus norvegicus [36]) was 45% and the concentration at 3 h [37] was 750 nM. For the same molecule, the Activity (Canis familiaris [38]) was 32%, the Activity (Rattus norvegicus [39]) was 14% and the Activity (Rattus norvegicus [40]) was 52%.
